# Experimental data of several laboratories.
# Each line is one published result; the experiments were not run side by side.
# Read-out: cell growth or viability
Structure (SMILES),cell line,method,concentration,time,endpoint,result
O=C(Nc1ccc(-c2cn(Cc3ccc(Cl)cc3)nn2)cc1)Nc1ccccc1Br,PC-9,CCK-8,20 µM,72 h,viability,98.3%
O=C(NCCc1ccccc1)Nc1nc2cc(-c3ccc4ncn(CCN5CCOCC5)c(=O)c4c3)ccc2s1,PC-9,MTT,,72 h,IC50,8.14 µM
CCCS(=O)(=O)Oc1cc(C=NNC(=O)c2nc3ccccc3s2)ccc1OC,HCT-116,MTT,100 µM,48 h,cell death,42.7%
Cc1nc(NC(=O)N2CCC[C@H]2C(N)=O)sc1-c1ccnc(C(C)(C)C(F)(F)F)c1,AGS,ATP luminescence,,5 days,EC50,3.01 µM
COc1ccc(NC(=O)NCc2cn(Cc3ccccc3C)nn2)cc1,PC-9,CCK-8,50 µM,72 h,viability,109%
CCCCCCCCCCCCCCCCCCOc1ccccc1CC(=O)OCC[N+](C)(C)C,EKVX,SRB,10 µM,,inhibition,53.1%
C=C(NC(=O)C(=C)NC(=O)c1csc(C2=N[C@@H]3c4csc(n4)[C@H]4NC(=O)c5csc(n5)[C@H]([C@](C)(O)[C@@H](C)O)NC(=O)[C@H]5CSC(=N5)/C(=C/C)NC(=O)[C@H]([C@@H](C)O)NC(=O)c5csc(n5)[C@]3(CC2)NC(=O)[C@H](C)NC(=O)C(=C)NC(=O)[C@H](C)NC(=O)[C@H]([C@@H](C)CC)N[C@@H]2C=Cc3c([C@H](C)O)cc(nc3[C@H]2O)C(=O)O[C@@H]4C)n1)C(N)=O,SK-OV-3,,,,EC50,2.5 µM
CCOc1ccc(C(=O)CC(SCc2ccc(Cl)cc2)C(=O)OC)cc1 (stereo not shown),HCT-116,MTT,,48 h,EC50,70 µM
O=C(NCc1cn(Cc2cccc(Cl)c2)nn1)Nc1ccc(Cl)cc1,PC-9,CCK-8,20 µM,72 h,viability,90.9%
O=C(Nc1ccccc1/N=c1\cc(-c2ccc3c(c2)OCO3)oc2ccccc12)N1CCOCC1,HCT-116,CCK-8,1 µM,,inhibition,11.2%
Cc1nc(Nc2ncc(C(=O)Nc3c(C)cccc3Cl)s2)cc(N2CC[C@H](O)C2)n1,WSUDLCL2,ATP luminescence,10 µM,72 h,inhibition,13%
Nc1ccccc1/N=c1\cc(-c2ccc3c(c2)OCO3)oc2ccccc12,HCT-116,CCK-8,1 µM,,inhibition,1.69%
COc1cccc(NC(=O)Nc2nc3cc(-c4ccc5ncn(Cc6ccccc6)c(=O)c5c4)ccc3s2)c1,PC-9,MTT,,72 h,IC50,> 20 µM
NCCC(=O)Nc1ccccc1/N=c1\cc(-c2ccc3c(c2)OCO3)oc2ccccc12,HCT-116,CCK-8,1 µM,,inhibition,10.8%
O=C(Nc1ccc(-c2cn(Cc3ccc(Br)cc3)nn2)cc1)Nc1ccccc1Br,PC-9,CCK-8,50 µM,72 h,viability,106%
CCC(=O)Nc1nc2cc(-c3ccc4ncn(Cc5ccccc5)c(=O)c4c3)ccc2s1,PC-9,MTT,,72 h,IC50,> 20 µM
C[C@H](Nc1ccc2c(c1)OCCn1cc(N3C(=O)OC[C@H]3C(F)F)nc1-2)C(N)=O,SK-OV-3,ATP luminescence,,5 days,EC50,0.0574 µM
CCCCCCCCCCCCCCCCCCOc1ccccc1CC(=O)OCC[N+](CC)(CC)CC,EKVX,SRB,10 µM,,inhibition,56.6%
COc1ccc(NC(=O)Nc2cccc(-c3cn(Cc4ccc(Br)cc4)nn3)c2)cc1,PC-9,CCK-8,50 µM,72 h,viability,90.3%
O=c1[nH]cc(F)c(=O)[nH]1,HCT-116,MTT,100 µM,48 h,cell death,84.6%
N[C@@H](CO)C(=O)Nc1ccccc1/N=c1\cc(-c2ccc3c(c2)OCO3)oc2ccccc12,HCT-116,CCK-8,1 µM,,inhibition,12.2%
O=C(Nc1cccc(C(F)(F)F)c1)Nc1nc2cc(-c3ccc4ncn(CCN5CCOCC5)c(=O)c4c3)ccc2s1,PC-9,MTT,,72 h,IC50,> 20 µM
O=C(Nc1ccc(Cl)cc1)Nc1cccc(-c2cn(Cc3cccc(Cl)c3)nn2)c1,PC-9,CCK-8,20 µM,72 h,viability,102%
CC(=O)Nc1nc2cc(-c3ccc4ncn(Cc5ccccc5)c(=O)c4c3)ccc2s1,PC-9,MTT,,72 h,IC50,> 20 µM
O=C(NN=Cc1ccc(O)cc1)c1nc2ccccc2s1,HCT-116,MTT,100 µM,48 h,cell death,50%
O=C(NCc1cn(Cc2ccc(Br)cc2)nn1)Nc1ccc(Cl)cc1,PC-9,CCK-8,20 µM,72 h,viability,111%
CCCCCCCCCCCCCCCCCCOc1ccc(CC(=O)OCC[N+](CC)(CC)CC)cc1,EKVX,SRB,10 µM,,inhibition,12.5%
NCC(=O)Nc1ccccc1/N=c1\cc(-c2ccc3c(c2)OCO3)oc2c([N+](=O)[O-])cccc12,HCT-116,CCK-8,1 µM,,inhibition,12.2%
O=C(Nc1ccc(F)cc1)Nc1nc2cc(-c3ccc4ncn(CCN5CCOCC5)c(=O)c4c3)ccc2s1,PC-9,MTT,,72 h,IC50,> 20 µM
O=C(Nc1cccc(-c2cn(Cc3ccc(Cl)cc3)nn2)c1)Nc1ccccc1Br,PC-9,CCK-8,20 µM,72 h,viability,130%
COc1ccc(NC(=O)Nc2cccc(-c3cn(Cc4ccccc4C)nn3)c2)cc1,PC-9,CCK-8,50 µM,72 h,viability,98.2%
NCC(=O)Nc1ccccc1/N=c1\cc(-c2ccc3c(c2)OCCO3)oc2ccccc12,HCT-116,CCK-8,1 µM,,inhibition,16.4%
COc1ccc(NC(=O)Nc2ccc(-c3cn(Cc4cccc(Cl)c4)nn3)cc2)cc1,PC-9,CCK-8,50 µM,72 h,viability,90.4%
CCCCCCCCCCCCCCCCCCOc1cccc(CC(=O)OCC[N+]2(C)CCCCC2)c1,EKVX,SRB,10 µM,,inhibition,3.05%
O=C(NCc1cn(Cc2ccc(Br)cc2)nn1)Nc1ccccc1Br,PC-9,CCK-8,50 µM,72 h,viability,163%
CCCCCCCCCCCCCCCCCCOc1cccc(CC(=O)OCC[N+](C)(C)C)c1,EKVX,SRB,10 µM,,inhibition,1.89%
COc1ccc(NC(=O)NCc2cn(Cc3ccc(Cl)cc3)nn2)cc1,PC-9,CCK-8,50 µM,72 h,viability,104%
O=C(NCc1ccccc1)Nc1nc2cc(-c3ccc4ncn(Cc5ccccc5)c(=O)c4c3)ccc2s1,PC-9,MTT,,72 h,IC50,> 20 µM
O=C(Nc1ccc(Cl)cc1)Nc1ccc(-c2cn(Cc3cccc(Cl)c3)nn2)cc1,PC-9,CCK-8,50 µM,72 h,viability,76.4%
COc1ccc2/c(=N/c3ccccc3NC(=O)N3CCOCC3)cc(-c3ccc4c(c3)OCCO4)oc2c1,HCT-116,CCK-8,1 µM,,inhibition,11.6%
COc1ccc(NC(=O)Nc2cccc(-c3cn(Cc4cccc(Cl)c4)nn3)c2)cc1,PC-9,CCK-8,20 µM,72 h,viability,143%
CCCCCCCCCCCCCCCCCCOc1ccc(CC(=O)OCC[N+]2(C)CCCCC2)cc1,EKVX,SRB,10 µM,,inhibition,2.11%
COc1ccc(NC(=O)Nc2cccc(-c3cn(Cc4ccc(Cl)cc4)nn3)c2)cc1,PC-9,CCK-8,20 µM,72 h,viability,147%
NCCC(=O)Nc1ccccc1/N=c1\cc(-c2ccc3c(c2)OCCO3)oc2cc(F)ccc12,HCT-116,CCK-8,1 µM,,inhibition,11.5%
O=C(Nc1ccc(Cl)cc1)Nc1cccc(-c2cn(Cc3cccc(Br)c3)nn2)c1,PC-9,CCK-8,20 µM,72 h,viability,101%
CCCCCCCCCCCCCCCCCCOc1ccccc1CC(=O)OCC[N+]1(C)CCOCC1,EKVX,SRB,10 µM,,inhibition,13.3%
